Data reported in ChEMBL document CHEMBL2390870, “Coumarin chalcone fibrates: a new structural class of lipid lowering agents” (2013).
Activity calls are given as the source filed them. No cut-off for these calls is given here.

Experiments:
Rattus norvegicus [1] = experiment: Antihyperlipidemic activity in triton WR-1339-induced Charles-Foster rat assessed as increase in post heparin lipolytic activity at 100 mg/kg, po after 18 hrs by spectrophotometric analysis relative to control; assay type: functional
Method in brief: (§1)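 Triton WR-1339 400 mg/kg i.p. in male Charles Foster rats (six per group), with test agent in 0.2% gum acacia given orally at the same time. Post-heparin plasma lipolytic activity read after 18 h as nmol free fatty acids formed/h/ml plasma; percent change; mean ± SD; t-test.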

Rattus norvegicus [2] = experiment: Antihyperlipidemic activity in triton WR-1339-induced Charles-Foster rat assessed as decrease in plasma triglyceride level at 100 mg/kg, po after 18 hrs relative to control; assay type: functional; design: scale not given: the % may be the effect or the level left
Method in brief: (§2)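 Male adult Charles Foster rats (200–225 g), six per group; hyperlipidemia induced by triton WR-1339 400 mg/kg i.p.; test agent macerated with 0.2% w/v gum acacia in water and given orally at the same time, with diet withdrawn; vehicle to controls. After 18 h, plasma was obtained by centrifugation at 2500 g, 4 °C, 10 min and diluted 1:3 in saline. Mean ± SD; Student's t-test.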

Rattus norvegicus [3] = experiment: Antihyperlipidemic activity in triton WR-1339-induced Charles-Foster rat assessed as decrease in plasma phospholipid level at 100 mg/kg, po after 18 hrs relative to control; assay type: functional; design: scale not given: the % may be the effect or the level left; method in brief: as §2
Rattus norvegicus [4] = experiment: Antihyperlipidemic activity in triton WR-1339-induced Charles-Foster rat assessed as decrease in plasma total cholesterol level at 100 mg/kg, po after 18 hrs relative to control; assay type: functional; design: scale not given: the % may be the effect or the level left; method in brief: as §2
Rattus norvegicus [5] = experiment: Antihyperlipidemic activity in triton WR-1339-induced Charles-Foster rat assessed as increase in post heparin lipolytic activity at 200 mg/kg, po after 18 hrs by spectrophotometric analysis relative to control; assay type: functional; method in brief: as §1
Rattus norvegicus [6] = experiment: Antihyperlipidemic activity in triton WR-1339-induced Charles-Foster rat assessed as decrease in plasma total cholesterol level at 200 mg/kg, po after 18 hrs relative to control; assay type: functional; design: scale not given: the % may be the effect or the level left; method in brief: as §2
Rattus norvegicus [7] = experiment: Antihyperlipidemic activity in triton WR-1339-induced Charles-Foster rat assessed as decrease in plasma LDL level at 100 mg/kg, po after 18 hrs; assay type: functional, organism-based; design: dose 100 mg/kg; method in brief: as §2
Rattus norvegicus [8] = experiment: Antihyperlipidemic activity in triton WR-1339-induced Charles-Foster rat assessed as decrease in plasma triglyceride level at 200 mg/kg, po after 18 hrs relative to control; assay type: functional; design: scale not given: the % may be the effect or the level left; method in brief: as §2
Rattus norvegicus [9] = experiment: Antihyperlipidemic activity in triton WR-1339-induced Charles-Foster rat assessed as increase in liver lipoprotein lipase activity at 100 mg/kg, po after 18 hrs; assay type: functional, organism-based; design: dose 100 mg/kg
Rattus norvegicus [10] = experiment: Antihyperlipidemic activity in triton WR-1339-induced Charles-Foster rat assessed as increase in post heparin lipolytic activity at 50 mg/kg, po after 18 hrs by spectrophotometric analysis relative to control; assay type: functional; method in brief: as §1
Rattus norvegicus [11] = experiment: Antihyperlipidemic activity in triton WR-1339-induced Charles-Foster rat assessed as increase in plasma HDL level at 100 mg/kg, po after 18 hrs; assay type: functional, organism-based; design: dose 100 mg/kg; method in brief: as §2
Rattus norvegicus [12] = experiment: Antihyperlipidemic activity in triton WR-1339-induced Charles-Foster rat assessed as decrease in plasma phospholipid level at 200 mg/kg, po after 18 hrs relative to control; assay type: functional; design: scale not given: the % may be the effect or the level left; method in brief: as §2
Rattus norvegicus [13] = experiment: Antihyperlipidemic activity in triton WR-1339-induced Charles-Foster rat assessed as decrease in plasma VLDL level at 100 mg/kg, po after 18 hrs; assay type: functional, organism-based; design: dose 100 mg/kg; method in brief: as §2
Rattus norvegicus [14] = experiment: Antihyperlipidemic activity in triton WR-1339-induced Charles-Foster rat assessed as decrease in plasma total cholesterol level at 50 mg/kg, po after 18 hrs relative to control; assay type: functional; design: scale not given: the % may be the effect or the level left; method in brief: as §2
Rattus norvegicus [15] = experiment: Antihyperlipidemic activity in triton WR-1339-induced Charles-Foster rat assessed as decrease in plasma triglyceride level at 50 mg/kg, po after 18 hrs relative to control; assay type: functional; design: scale not given: the % may be the effect or the level left; method in brief: as §2
Rattus norvegicus [16] = experiment: Antihyperlipidemic activity in triton WR-1339-induced Charles-Foster rat assessed as decrease in plasma phospholipid level at 50 mg/kg, po after 18 hrs relative to control; assay type: functional; design: scale not given: the % may be the effect or the level left; method in brief: as §2

Structure (SMILES) | Activity (Rattus norvegicus [1]) [%] | Activity (Rattus norvegicus [2]) [%] | Activity (Rattus norvegicus [3]) [%] | Activity (Rattus norvegicus [4]) [%] | other results
CCOC(=O)CCCOc1ccc(C(=O)/C=C/c2cc(C(C)CC)c3oc(=O)c(C(=O)OCC)cc3c2)cc1 (stereo unspecified) | 7 | 12 | 12 | 13 | –
CCOC(=O)COc1ccc(C(=O)/C=C/c2cc(C)c3oc(=O)c(C(=O)OCC)cc3c2)cc1 | 2 | 8 | 8 | 6 | –
CCOC(=O)COc1ccc(C(=O)/C=C/c2cc(C(C)CC)c3oc(=O)c(C(=O)OCC)cc3c2)cc1 (stereo unspecified) | 8 | 11 | 12 | 11 | –
CCOC(=O)CCCOc1ccc(C(=O)/C=C/c2cc(C)c3oc(=O)c(C(=O)OCC)cc3c2)cc1 | 12 | 16 | 17 | 19 | –
CCOC(=O)C(C)Oc1ccc(C(=O)/C=C/c2cc(C=O)c(O)c(C(C)CC)c2)cc1 (stereo unspecified) | 5 | 11 | 11 | 13 | –
CC(C)c1cc(/C=C/C(=O)c2ccc(OCC(=O)O)cc2)cc2cc(C(=O)O)c(=O)oc12 | 3 | 8 | 7 | 9 | –
Cc1cc(/C=C/C(=O)c2ccc(OC(C)C(=O)O)cc2)cc2cc(C(=O)O)c(=O)oc12 (stereo unspecified) | 17 | 25 | 24 | 26 | Activity (Rattus norvegicus [5]): 17%; Activity (Rattus norvegicus [6]): 27%; Activity (Rattus norvegicus [7]): Active; Activity (Rattus norvegicus [8]): 26%; Activity (Rattus norvegicus [9]): Active; Activity (Rattus norvegicus [10]): 12%; Activity (Rattus norvegicus [11]): Active; Activity (Rattus norvegicus [12]): 24%; Activity (Rattus norvegicus [13]): Active; Activity (Rattus norvegicus [14]): 16%; Activity (Rattus norvegicus [15]): 14%; Activity (Rattus norvegicus [16]): 15%
CCC(C)c1cc(/C=C/C(=O)c2ccc(OCC(=O)O)cc2)cc2cc(C(=O)O)c(=O)oc12 (stereo unspecified) | 3 | 9 | 9 | 8 | –
CCOC(=O)C(C)Oc1ccc(C(=O)/C=C/c2cc(C)c(O)c(C=O)c2)cc1 (stereo unspecified) | 6 | 11 | 13 | 12 | –
CCOC(=O)COc1ccc(C(=O)/C=C/c2cc(C(C)C)c3oc(=O)c(C(=O)OCC)cc3c2)cc1 | 15 | 22 | 20 | 21 | –
Cc1ccc(C)c(OCCCC(C)(C)C(=O)O)c1 [GEMFIBROZIL] | 19 | 33 | 30 | 32 | –
CCOC(=O)c1cc2cc(/C=C/C(=O)c3ccc(OC(CC)C(=O)OCC)cc3)cc(C)c2oc1=O (stereo unspecified) | 10 | 14 | 15 | 14 | –
CCOC(=O)c1cc2cc(/C=C/C(=O)c3ccc(OC(C)(C)C(=O)OCC)cc3)cc(C(C)CC)c2oc1=O (stereo unspecified) | 15 | 23 | 23 | 22 | Activity (Rattus norvegicus [5]): 15%; Activity (Rattus norvegicus [6]): 23%; Activity (Rattus norvegicus [8]): 25%; Activity (Rattus norvegicus [10]): 13%; Activity (Rattus norvegicus [12]): 24%; Activity (Rattus norvegicus [14]): 18%; Activity (Rattus norvegicus [15]): 16%; Activity (Rattus norvegicus [16]): 16%
CCOC(=O)c1cc2cc(/C=C/C(=O)c3ccc(OC(C)C(=O)OCC)cc3)cc(C)c2oc1=O (stereo unspecified) | 6 | 11 | 12 | 10 | –
CCOC(=O)CCCOc1ccc(C(=O)/C=C/c2cc(C(C)(C)C)c3oc(=O)c(C(=O)OCC)cc3c2)cc1 | 5 | 11 | 11 | 12 | –
CCOC(=O)COc1ccc(C(=O)/C=C/c2cc(C(C)(C)C)c3oc(=O)c(C(=O)OCC)cc3c2)cc1 | 5 | 11 | 11 | 13 | –
CCOC(=O)c1cc2cc(/C=C/C(=O)c3ccc(OC(C)C(=O)OCC)cc3)cc(C(C)CC)c2oc1=O (stereo unspecified) | 5 | 9 | 9 | 10 | –
CCOC(=O)c1cc2cc(/C=C/C(=O)c3ccc(OC(C)(C)C(=O)OCC)cc3)cc(C)c2oc1=O | 5 | 8 | 10 | 10 | –
CCC(C)c1cc(/C=C/C(=O)c2ccc(OC(C)(C)C(=O)O)cc2)cc2cc(C(=O)O)c(=O)oc12 (stereo unspecified) | 4 | 9 | 8 | 8 | –
